This is a sample that favours compounds with a hit; in the whole collection about 3.1% have one here.
HIF activator = HIF pathway transcriptional activation. AID 1910. 300,000 compounds, 0.32% hits. U2OS HRE-luciferase reporter, luminescence; normalized: DMSO 0%, desferrioxamine 100%. activation, % at 7.5 µM (by protocol);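 active means mean activation of at least 10% of the iron chelator positive control signal, with at least half of replicates also reaching 10%; inconclusive means mean and replicate majority disagree about reaching 10%; inactive means mean and most replicates under 10%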
Beta apoptosis = beta cell apoptosis inhibition; INS-1E cytokine-induced death, ATP luminescence, 48 h; percent of positive-control rescue, neutral wells zero; protection from apoptosis, % (concentration not given with the values); 300,000 compounds, 0.8% hits; AID 435005;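 active means Every replicate reaches about 75%, or at least half do and their mean reaches it too, limit read from the data; inconclusive means At least half of replicates reach the limit but their mean does not; inactive means Under half of replicates reach the limit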;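 further: higher means more ATP so stronger rescue from cytokine killing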
PolyA inh = yeast polyadenylation inhibition; activity score, % at 12 µM; AID 1875; S. cerevisiae SKY197-pL101 polyadenylation reporter, beta-gal luminescence; efflux-impaired pdr1/pdr3 knockout yeast; score 100 = 6 SD above DMSO; 300,000 compounds, 0.02% hits;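 active means lowest replicate activity score at least 50, where 100 means six control SD above control mean; inconclusive means lowest score under 50 but half or more replicates reach 50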;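 further: yeast exposed to compound for 9 h at 30 °C; higher score means more reporter readthrough which indicates perturbed polyadenylation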
Calb FLC = C. albicans growth modulation with fluconazole; growth inhibition, % (test concentration not listed); 300,000 compounds, 0.57% hits; C. albicans CaCi-2 (fluconazole-resistant clinical isolate) + fluconazole, Alamar Blue growth, 48 h;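 active means growth inhibition above about 58% in most replicates, limit read from the data, passing the limit was not always enough; inconclusive means exactly half the replicates above a set limit; inactive means most replicates below a set limit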;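 further: all wells also contain fluconazole at 8 µg/ml as a sub-toxic cotreatment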
T cruzi repl = blocks replication of Trypanosoma cruzi; inhibition, % (no concentration beside the values); 300,000 compounds, 1.4% hits; T. cruzi beta-gal in NIH3T3, luminescence, 90 h;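 active means mean inhibition across valid replicates above about 55%, limit read from the data; inconclusive means mean below that limit but half or more replicates reach it; inactive means mean below it, under half of replicates reach it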;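 further: signal also drops with host cell toxicity which is not excluded here; higher percent means less beta-gal luminescence so fewer parasites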
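Material: NIH/3T3 host cells with β-galactosidase reporter T. cruzi; Input: 5,000 host fibroblasts per well; Medium: DMEM, 2% fetal bovine serum; Compound: 50 nL DMSO compound solution per well; Schedule: 3 h host attachment, then at least 90 h co-culture; Detection: luminescent β-galactosidase signal after 60 min lysis.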
CSC inhib = blocks cancer stem cells; cancer stem cell-like cells viability, luminescence; inhibition, % at 7.5 µM; 300,000 compounds, 1.1% hits; in the data active means inhibition above about 75%; inconclusive means no clear call, values can overlap the other calls; tested in HMLE shEcad cells
Hits are given with their value; n = inactive; u = inconclusive; x = not tested or not shown.

SMILES | HIF activator | Beta apoptosis | PolyA inh | Calb FLC | T cruzi repl | CSC inhib
O=S(=O)(N/N=C1/CC(c2ccccc2)Oc2ccccc21)c1ccc(Br)cc1 (stereo unspecified) | n | n | n | n | n | 89.1
CC1=NN(c2ccccc2)C(=O)/C1=C/c1c(O)n(-c2ccc(F)cc2)[nH]c1=O | n | n | n | n | n | 87
Cc1ccc(C(C)C)c(OCc2ccc(C(=O)N/N=C/c3ccc(O)c(O)c3)cc2)c1 | n | n | n | n | n | 109
Cc1ccc(C(=O)N2N=C(c3ccc(Br)cc3)CC2c2ccccc2O)cc1 (stereo unspecified) | n | 78.1 | n | n | 55.1 | 112.1
CCN(CC)c1ccc2cc(S(=O)(=O)c3ccc(Cl)cc3)c(=O)oc2c1 | x | n | n | n | n | 99.3
COc1ccc(C(=O)C2CCCN(Cc3ccc(C#CCCO)cc3)C2)cc1F (stereo unspecified) | n | n | n | u | 59 | n
CCOC(=O)c1cnc2ccc(OCC)cc2c1N1CCN(c2ccccc2OC)CC1 | n | n | n | n | 57 | n
CCn1c2ccc(F)cc2c2nnc(SCCN3CCCCC3)nc21 | n | n | n | n | 62.8 | n
Cc1c(OC(C)C(=O)NCc2ccncc2)ccc2c3c(c(=O)oc12)CCCC3 (stereo unspecified) | n | x | n | n | n | n
O=C(CC1NCCNC1=O)NC1Cc2ccccc2C1 (stereo unspecified) | n | n | n | n | n | n
CC(C)(C)n1nc2c(c1NC(=O)Cc1ccc([N+](=O)[O-])cc1)CS(=O)(=O)C2 | n | n | n | n | n | n
O=C(CCN1CCN(c2ccccc2)CC1)N/N=C/c1ccc(O)c(O)c1O | n | x | n | 114 | n | x
CCNC(=S)N1CCNC(=O)C1CC(=O)OC (stereo unspecified) | n | n | n | n | n | n
c1ccc(-c2sc3ccccc3c2-c2ccc(OCCN3CCOCC3)cc2)cc1 | x | n | x | x | x | 85.8
CCOCCCN1CC(=O)N2[C@@H](Cc3c([nH]c4ccccc34)C2(C)C)C1=O | n | n | n | n | n | n
CC(=O)C1=C(C)NC(SCC(=O)c2ccc(Cl)cc2)=C(C#N)C1c1ccco1 (stereo unspecified) | n | x | n | n | n | n
CC1(c2cccc(Br)c2)NC(=O)NC1=O (stereo unspecified) | n | n | n | n | n | n
N=c1c2c(n(Cc3ccc(Cl)c(Cl)c3)c3c1CCC3)CCCC2 | n | 102 | n | n | 70 | x
O=C(CN1CCN(C(=O)C2CCCO2)CC1)Nc1ccc(Cl)cc1 (stereo unspecified) | n | n | n | n | n | n
O=c1[nH]c(/C=C/c2ccc(Br)cc2)nc2ccccc12 | n | n | n | n | n | n
O=S(=O)(c1ccc(-c2csc(-c3cccnc3)n2)cc1)N1CCCC1 | n | n | n | u | n | n
O=C(CCCn1ncn2c(cc3occc32)c1=O)NCc1ccccc1F | n | n | n | n | n | n
COc1cc2ccccc2cc1C(=O)OCc1nc2ccsc2c(=O)[nH]1 | x | n | x | x | x | n
CC(C)CN1CCCC(N2CCN(c3cccc(Cl)c3)CC2)C1 (stereo unspecified) | n | x | n | n | 65 | n
c1ccc(CNc2c(-c3cccc(SC4CCCCC4)c3)nc3ccccn23)cc1 | x | 124.1 | x | x | x | 102.4
SMILES | HIF activator | Beta apoptosis | PolyA inh | Calb FLC | T cruzi repl | CSC inhib
O=C(NN=C(c1ccccc1)c1ccccn1)c1ccccc1 | x | 102.5 | x | x | x | n
COc1ccc(C(=O)N/N=C(\c2ccccc2)c2ccccn2)cc1 | 49.5 | 113.0 | n | n | u | n
CCc1cccc2sc(N3CCN(C(=O)c4ccc([N+](=O)[O-])o4)CC3)nc12 | n | n | n | n | 63.8 | n
O=C(CCl)N=c1sccn1Cc1cccc2ccccc12 | n | x | n | n | n | x
O=C(Nc1ccc(OCC(=O)N2CCC(Cc3ccccc3)CC2)cc1)c1ccco1 | n | 98 | n | n | n | n
O=C(Nc1c(C(=O)O)[nH]c2ccc(F)cc12)c1cccc(C(F)(F)F)c1 | n | n | n | n | n | n
C=CCc1cccc(/C=N/NC(=O)CCC(=O)Nc2ccc(F)cc2)c1O | n | 93 | n | n | n | n
CC(C)(c1ccccc1)c1ccc(OCCCN2CCNCC2)cc1 | n | n | n | n | 64 | 80
